Source: PubChem BioAssay (Broad Institute)
ERp5 inh: ERp5 (human) disulfide isomerase inhibition. Q15084. ERp5 insulin aggregation, absorbance 650 nm, 90 min. inhibition, % at 9.99 µM. 350,000 compounds, 0.05% hits. AID 651711;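 active = mean replicate inhibition above about 25%, with every replicate also reaching it, limit read from the data, passing the limit was not always enough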
AF4-AF9 inh: MLL-AF4/AF9 protein interaction inhibition | AlphaScreen, biotin-AF4 peptide binding to FLAG-AF9 | 350,000 compounds, 0.47% hits | inhibition, % at 10 µM;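 active = every replicate reaching a set inhibition limit, whatever the replicate mean, cut at about 25% in these data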;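 note: 0% = plate neutral control median and 100% = total signal loss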
FGF22 binding: binders of recombinant human FGF22 by thermal shift; 340,000 compounds, 1.5% hits; activity (Tm shift, normalised), % at 9.99 µM; AID 651658; SYPRO orange fluorescence; percent of sucrose octasulfate shift, DMSO zero;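 active = mean Tm shift, scaled 0 neutral to 100 positive control, at about 1.3% or above, every replicate too, limit read from the data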
Target sequence (Q9HCT0 whole entry, looked up): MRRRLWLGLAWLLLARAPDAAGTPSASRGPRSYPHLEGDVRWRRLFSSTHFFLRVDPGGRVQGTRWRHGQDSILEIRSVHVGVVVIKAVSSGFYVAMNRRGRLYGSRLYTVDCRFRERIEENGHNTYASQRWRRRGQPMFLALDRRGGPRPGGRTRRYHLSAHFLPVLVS
PDI turbidity: blocks human protein disulfide isomerase activity; P07237; 350,000 compounds, 0.052% hits; PDI insulin aggregation turbidity, A650, 90 min; inhibition, % at 10 µM; AID 588391;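 active = mean inhibition across replicates of 30% or more, whatever share of single replicates reach that level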
Target sequence (P07237 whole entry, looked up): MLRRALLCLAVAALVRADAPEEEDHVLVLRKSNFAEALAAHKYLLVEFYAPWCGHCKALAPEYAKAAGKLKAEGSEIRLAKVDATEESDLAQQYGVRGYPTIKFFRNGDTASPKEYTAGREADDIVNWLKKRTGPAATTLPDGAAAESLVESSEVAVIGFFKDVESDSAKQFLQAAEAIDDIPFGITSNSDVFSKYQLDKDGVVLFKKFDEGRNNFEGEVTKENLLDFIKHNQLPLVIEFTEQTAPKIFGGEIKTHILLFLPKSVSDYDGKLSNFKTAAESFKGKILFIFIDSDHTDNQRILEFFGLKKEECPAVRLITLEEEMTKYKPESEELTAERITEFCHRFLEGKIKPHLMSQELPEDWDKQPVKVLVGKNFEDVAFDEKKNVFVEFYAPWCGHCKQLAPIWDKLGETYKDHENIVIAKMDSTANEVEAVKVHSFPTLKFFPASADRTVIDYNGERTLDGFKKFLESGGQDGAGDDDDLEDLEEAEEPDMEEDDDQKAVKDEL
FN deposit inh: fibronectin deposition inhibition | AH1F fibroblasts, Alexa488-fibronectin deposition fluorescence, overnight | inhibition, % at 12.6 µM | 350,000 compounds, 0.086% hits | AID 743247;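 active = mean inhibition across replicates of 30% or more, regardless of how many single replicates reach that level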;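 note: positive control wells lacked labelled fibronectin entirely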
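Assay system: AH1F fibroblasts assembling fluorescent fibronectin matrix; Amount: 10000 AH1F cells per well; Buffer or medium: DMEM, 2% serum; Probe or stimulus: Alexa488-fibronectin, 24 nM final in well; Doses: single compound dose, delivered by pin transfer; Incubation: 1 h adhesion, overnight exposure; Measured by: fluorescence 485/525 nm; Read-out: fibronectin deposition inhibition.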
ARNT TACC3 PPI: disruptors of human ARNT/TACC3 interaction | AlphaScreen His-ARNT PAS-B/GST-TACC3 binding, luminescence; TACC3 fragment carries E629A point mutation | inhibition, % at 9.99 µM | 390,000 compounds, 0.66% hits;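 active = mean inhibition of replicates at least 50% and at least half of replicates each reaching 50%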;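 note: 0% = complete ARNT plus TACC3 wells and 100% = ARNT alone without TACC3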
The depositor's hits bear a star; . = no result given; ! = not active in a repeat. Rows were chosen to be rich in hits. Some 2.1% of all compounds tested hit in one or more screens of this group.

SMILES | ERp5 inh | AF4-AF9 inh | FGF22 binding | PDI turbidity | FN deposit inh | ARNT TACC3 PPI
O=C(O)c1cccc(NC(=S)NC(NC(=O)c2ccccc2[N+](=O)[O-])C(Cl)(Cl)Cl)c1 (stereo not given) | 0.6 | 0.0 | 0.0 | 7.0 | -5.5 | -2.3
C[n+]1c(-c2ccccc2)cc2c(=Cc3ccc([N+](=O)[O-])cc3)c3ccccc3n21 | -2.8 | 61.4* | 0.0 | 4.0 | 3.5 | 13.8
O=[N+]([O-])c1cc(Cl)ccc1N1CCCC1 | -6.2 | -2.9 | 43.6* | -8.2 | 5.3 | -2.5
Cc1c(C(=O)NC(=S)Nc2ccc(N3CCOCC3)cc2)cccc1[N+](=O)[O-] | 0.2 | 0.7 | 43.0* | 9.4 | -10.1 | -3.0
COc1ccc(C(=O)NC(=S)Nc2ccc(Cc3ccncc3)cc2)cc1 | 5.8 | -7.2 | 43.7* | 2.0 | . | 0.9
C[C@H]1CCCCO[C@@H](CN(C)S(=O)(=O)c2ccccc2)[C@@H](C)CN([C@@H](C)CO)C(=O)c2cc(NS(=O)(=O)c3cn(C)cn3)ccc2O1 | -5.1 | 0.9 | -0.4 | . | 1.1 | -3.2
O=C1c2cccc3cccc(c23)C(=O)N1CC1CCN(CC(O)COc2ccc3ccccc3c2)CC1 (stereo not given) | 3.9 | 0.3 | -0.6 | -0.6 | 2.1 | 5.5
CCn1nc(C(=O)OCC(=O)N(CC(C)C)c2c(N)n(Cc3ccccc3)c(=O)[nH]c2=O)c2ccccc2c1=O | 4.5 | -0.9 | 9.2* | 9.9 | 1.9 | 0.8
O=C(c1ccccc1F)N1CC(=O)N2[C@H](CO)[C@@H](c3ccc(C#Cc4ccc(F)cc4)cc3)[C@@H]2C1 | -7.1 | 1.5 | . | . | . | .
COc1ccc(NC(=O)Nc2cccc3c2O[C@@H](CN(C)S(C)(=O)=O)[C@H](C)CN([C@H](C)CO)C3=O)cc1 | 2.9 | -3.8 | 0.0 | . | . | -1.4
CCC(C)[C@H](N)c1cn([C@@H](Cc2cc3ccccc3[nH]2)C(=O)N2CCNCC2)nn1 (stereo not given in full) | 1.8 | 29.9* | -0.1 | 2.3 | -0.3 | 14.0
CO[C@@H]1CN(C)C(=O)c2cc(NC(=O)C3CCOCC3)ccc2OC[C@@H](C)N(C(=O)C2CCOCC2)C[C@H]1C | -1.6 | 1.6 | -0.4 | . | -1.2 | -5.2
O=c1c(O)c(-c2ccccc2)oc2cc(O)cc(O)c12 | -1.7 | 1.1 | 0.1 | . | . | -0.8
N#C/C(=C\c1ccc(O)c(Br)c1)C(=O)NCc1ccccc1 | -10.1 | -0.9 | . | 2.9 | 10.2 | 7.5
O=C(NNC(=S)Nc1cccc2ccccc12)c1cccc(Br)c1 | . | . | . | -10.0 | . | 28.9*
O=c1[nH][nH]c2c(N=Cc3ccccc3O)ccc(F)c12 | 2.1 | . | . | -4.9 | . | 69.0*
C[C@@H]1CN([C@H](C)CO)C(=O)c2cccc(NC(=O)c3ccc(-c4nccs4)cc3)c2O[C@@H]1CN(C)C(=O)Nc1ccccc1 | -8.5 | -0.6 | 3.2* | . | . | -1.1
COc1ccc(C)cc1NC(=S)NN1CCN(C)CC1 | -3.6 | -1.7 | 0.2 | -1.2 | -15.6 | 1.6
O=C(Nc1ccc2nn(-c3ccc(F)cc3)nc2c1)c1cccnc1 | 4.6 | -0.2 | 43.5* | 1.0 | -15.3 | -2.4
C[C@H](CO)N1C[C@H](C)[C@@H](CN(C)S(=O)(=O)c2cn(C)cn2)Oc2ccc(NC(=O)Cn3cnnn3)cc2C1=O | 1.3 | -5.0 | 44.2*! | -0.4 | 0.1 | -1.7
CCCC(=O)NC(c1cccs1)c1cc(Cl)c2cccnc2c1O (stereo not given) | -0.3 | 0.0 | 0.9 | 1.7 | 11.8 | -2.2
CCOC(=O)C1CCN(C(=O)CN(C)S(=O)(=O)c2cc(C)ccc2OC)CC1 | . | . | . | -0.1 | . | -32.8
C[C@@H]1CN([C@H](C)CO)C(=O)c2cc(NC(=O)Nc3ccc4c(c3)OCO4)ccc2O[C@@H]1CN(C)S(=O)(=O)c1ccccc1 | -3.1 | -2.7 | -0.2 | . | . | 2.2
NCC[C@H]1CC[C@@H](NC(=O)CCN2CCCCC2)[C@H](CO)O1 | 4.7 | 59.3* | -0.2 | . | -5.0 | -3.3
COc1cc(-c2nnc(NC(=O)c3ccc(S(=O)(=O)N4CCOCC4)cc3)o2)cc(OC)c1OC | 3.3 | -1.1 | 0.9 | . | -14.4 | .
SMILES | ERp5 inh | AF4-AF9 inh | FGF22 binding | PDI turbidity | FN deposit inh | ARNT TACC3 PPI
Cc1cccc(NC(=O)CN2C(=O)N/C(=C/c3cc(C)n(C)c3C)C2=O)c1 | 3.3 | -0.1 | 43.8* | 1.2 | 0.1 | -2.5
C[C@@H]1CN([C@@H](C)CO)C(=O)c2cc(NC(=O)CCN3CCOCC3)ccc2O[C@H]1CN(C)Cc1ccc(C(=O)O)cc1 | 5.0 | -0.7 | 0.0 | . | . | -9.7
OCCNC(=S)Nc1ccc(Cl)c(Cl)c1 | 0.1 | 9.4 | 1.4* | 0.8 | -0.1 | 1.4
O=C(COC(=O)c1cc(S(=O)(=O)N2CCOCC2)ccc1Cl)NC1CCCCC1 | -5.1 | 0.4 | 42.9* | -12.2 | -1.1 | .
CCN1C=C(C(C)=O)C(=O)CC1 | 1.8 | 1.2 | 43.3* | -2.4 | -1.8 | -5.8
O=C(COC(=O)c1ccccc1NCCO)NCCC1=CCCCC1 | 10.4 | -11.9 | -0.3 | 4.8 | -3.3 | -6.3
C[C@H]1CN([C@@H](C)CO)S(=O)(=O)c2ccc(C3=CCCCC3)cc2O[C@@H]1CN(C)C(=O)CN(C)C | 0.5 | -4.3 | 1.1 | . | -3.3 | -10.6
O=C(Nn1cc(C(=O)Nc2ccc(F)cc2F)c2ccccc2c1=O)c1cnccn1 | -4.5 | -1.1 | -0.4 | -5.7 | 0.6 | 65.3*
CC(C)NC(=O)N1CC2(C1)[C@@H](c1ccccc1)[C@@H](CO)N2C(=O)C1CCCCC1 | 4.1 | -3.3 | . | . | . | .
COc1cccc(C(=O)Nc2ccc3c(c2)OC[C@@H](C)N(C(=O)C2CC2)C[C@@H](C)[C@H](OC)CN(C)C3=O)c1 | -0.9 | -0.9 | -0.4 | . | -11.1 | -7.6
COCc1nnc(NC(=O)c2ccc(S(=O)(=O)N3CCOCC3)cc2)o1 | -14.7 | -2.7 | -0.1 | 15.3 | 2.4 | 45.2*
OCCC1CN(Cc2ccsc2)CCN1C1CCCC1 (stereo not given) | -3.2 | -2.0 | -0.1 | 2.0 | -0.1 | -4.8
OCC1C2c3ccccc3C(c3ccccc32)C1CO (stereo not given) | 6.9 | -3.2 | 0.1 | -2.9 | -1.9 | -4.1
CCCNC(=O)C[C@H]1C[C@@H]2c3cc(NS(=O)(=O)c4ccc(F)cc4)ccc3O[C@@H]2[C@@H](CO)O1 | 0.9 | -1.9 | -0.1 | . | -41.0 | -9.5
COC(=O)c1ccc(=O)c2nc3/c(=C/O)c(O)cc(=O)c3[nH]c12 | 5.2 | -3.8 | -0.1 | . | . | 59.4*
Cc1ccc([N+](=O)[O-])cc1NC(=O)CN(C(=O)c1ccccc1Cl)C1CCCCC1 | -0.7 | 7.3 | -0.4 | 1.5 | 31.7* | .
O=C(Nc1ccccn1)c1ccc(Cl)s1 | 3.9 | -0.5 | 0.2 | 1.5 | . | -19.1
O=C(NC(=S)Nc1ccc(Cc2ccncc2)cc1)c1ccccc1F | -3.6 | -11.2 | 43.6* | 3.3 | . | -6.8
O=C(Nc1nnc(C2CC2)o1)c1ccc(S(=O)(=O)N2CCCc3ccccc32)cc1 | 2.9 | 2.6 | 0.1 | -10.4 | 4.1 | 47.9*
C[C@@H]1CCCCO[C@H](CN(C)S(=O)(=O)c2cccs2)[C@H](C)CN([C@H](C)CO)C(=O)c2cc(NC(=O)Nc3ccccc3)ccc2O1 | 2.7 | 1.7 | 0.1 | . | 12.7 | -1.7
C[C@@H]1CN([C@@H](C)CO)C(=O)c2cc(NC(=O)Nc3ccccc3)ccc2O[C@@H](C)CCCCO[C@H]1CN(C)Cc1ccc2c(c1)OCO2 | -2.2 | 10.6 | -0.2 | . | 5.7 | 23.5
